Data on 25 compounds can be found in ChEMBL document CHEMBL1154286, “The discovery and optimisation of pyrido[2,3-d]pyrimidine-2,4-diamines as potent and selective inhibitors of mTOR kinase” (Bioorg Med Chem Lett, 2009).

SMILES strings stand for the structures.

The subject of one experiment is T47D. The experiment is described as follows: Antiproliferative activity against human T47D cells after 120 hrs by SRB assay. The experiment is classed as functional. Background: The SRB assay estimates cell density from bound dye.
For orientation: GI50 means the concentration giving 50% growth inhibition. For the compound `COc1ccc(-c2ccc3c(N4CCOCC4)nc(N4C[C@@H](C)O[C@@H](C)C4)nc3n2)cc1CO` [Ku-0063794], the 50% growth inhibitory concentration (GI50) amounted to 350 nM.

The next experiment concerns the target Serine/threonine-protein kinase ATR (Homo sapiens, UniProt Q13535). As to the kind of experiment: Inhibition of ATR.
In general, IC50 refers to the concentration at which inhibition is half-maximal. A high value points to weaker potency in that assay. `COc1ccc(-c2ccc3c(N4CCOCC4)nc(N4C[C@@H](C)O[C@@H](C)C4)nc3n2)cc1CO` [Ku-0063794] registered an IC50 of more than 10000 nM.

The target of the next experiment is Serine/threonine-protein kinase mTOR (Homo sapiens) (UniProt P42345). As to the kind of experiment: Inhibition of mTOR in human HeLa cells using 4E-BP1 substrate at 10 uM by ELISA. In kind it is cell-based. In general terms: ELISA stands for enzyme-linked immunosorbent assay.
The term inhibition denotes the percentage by which the read-out fell short of the control. A lower inhibition goes with little suppression. In turn, `CC1CCCCN1c1nc(N2CCOCC2)c2ncccc2n1` (stereo not drawn) registered an inhibition of less than 30%.

`C[C@H]1CCCCN1c1nc(N2CCCCC2)c2cccnc2n1` showed an inhibition of less than 30%.

As for `CC1CCCCN1c1nc(N2CCOCC2)c2ccccc2n1` (stereo not drawn), the inhibition is less than 30%.

`CC1CCCCN1c1nc(N2CCOCC2)c2ccncc2n1` (stereo not drawn): the inhibition was less than 30%.

In the case of `c1cnc2nc(N3CCOCC3)nc(N3CCOCC3)c2c1`, the inhibition is less than 30%.

The next experiment deals with DNA-dependent protein kinase catalytic subunit (Homo sapiens, UniProt P78527). The experiment is described as follows: Inhibition of DNA-PK.
DNA-dependent protein kinase catalytic subunit, sequence (P78527 whole entry): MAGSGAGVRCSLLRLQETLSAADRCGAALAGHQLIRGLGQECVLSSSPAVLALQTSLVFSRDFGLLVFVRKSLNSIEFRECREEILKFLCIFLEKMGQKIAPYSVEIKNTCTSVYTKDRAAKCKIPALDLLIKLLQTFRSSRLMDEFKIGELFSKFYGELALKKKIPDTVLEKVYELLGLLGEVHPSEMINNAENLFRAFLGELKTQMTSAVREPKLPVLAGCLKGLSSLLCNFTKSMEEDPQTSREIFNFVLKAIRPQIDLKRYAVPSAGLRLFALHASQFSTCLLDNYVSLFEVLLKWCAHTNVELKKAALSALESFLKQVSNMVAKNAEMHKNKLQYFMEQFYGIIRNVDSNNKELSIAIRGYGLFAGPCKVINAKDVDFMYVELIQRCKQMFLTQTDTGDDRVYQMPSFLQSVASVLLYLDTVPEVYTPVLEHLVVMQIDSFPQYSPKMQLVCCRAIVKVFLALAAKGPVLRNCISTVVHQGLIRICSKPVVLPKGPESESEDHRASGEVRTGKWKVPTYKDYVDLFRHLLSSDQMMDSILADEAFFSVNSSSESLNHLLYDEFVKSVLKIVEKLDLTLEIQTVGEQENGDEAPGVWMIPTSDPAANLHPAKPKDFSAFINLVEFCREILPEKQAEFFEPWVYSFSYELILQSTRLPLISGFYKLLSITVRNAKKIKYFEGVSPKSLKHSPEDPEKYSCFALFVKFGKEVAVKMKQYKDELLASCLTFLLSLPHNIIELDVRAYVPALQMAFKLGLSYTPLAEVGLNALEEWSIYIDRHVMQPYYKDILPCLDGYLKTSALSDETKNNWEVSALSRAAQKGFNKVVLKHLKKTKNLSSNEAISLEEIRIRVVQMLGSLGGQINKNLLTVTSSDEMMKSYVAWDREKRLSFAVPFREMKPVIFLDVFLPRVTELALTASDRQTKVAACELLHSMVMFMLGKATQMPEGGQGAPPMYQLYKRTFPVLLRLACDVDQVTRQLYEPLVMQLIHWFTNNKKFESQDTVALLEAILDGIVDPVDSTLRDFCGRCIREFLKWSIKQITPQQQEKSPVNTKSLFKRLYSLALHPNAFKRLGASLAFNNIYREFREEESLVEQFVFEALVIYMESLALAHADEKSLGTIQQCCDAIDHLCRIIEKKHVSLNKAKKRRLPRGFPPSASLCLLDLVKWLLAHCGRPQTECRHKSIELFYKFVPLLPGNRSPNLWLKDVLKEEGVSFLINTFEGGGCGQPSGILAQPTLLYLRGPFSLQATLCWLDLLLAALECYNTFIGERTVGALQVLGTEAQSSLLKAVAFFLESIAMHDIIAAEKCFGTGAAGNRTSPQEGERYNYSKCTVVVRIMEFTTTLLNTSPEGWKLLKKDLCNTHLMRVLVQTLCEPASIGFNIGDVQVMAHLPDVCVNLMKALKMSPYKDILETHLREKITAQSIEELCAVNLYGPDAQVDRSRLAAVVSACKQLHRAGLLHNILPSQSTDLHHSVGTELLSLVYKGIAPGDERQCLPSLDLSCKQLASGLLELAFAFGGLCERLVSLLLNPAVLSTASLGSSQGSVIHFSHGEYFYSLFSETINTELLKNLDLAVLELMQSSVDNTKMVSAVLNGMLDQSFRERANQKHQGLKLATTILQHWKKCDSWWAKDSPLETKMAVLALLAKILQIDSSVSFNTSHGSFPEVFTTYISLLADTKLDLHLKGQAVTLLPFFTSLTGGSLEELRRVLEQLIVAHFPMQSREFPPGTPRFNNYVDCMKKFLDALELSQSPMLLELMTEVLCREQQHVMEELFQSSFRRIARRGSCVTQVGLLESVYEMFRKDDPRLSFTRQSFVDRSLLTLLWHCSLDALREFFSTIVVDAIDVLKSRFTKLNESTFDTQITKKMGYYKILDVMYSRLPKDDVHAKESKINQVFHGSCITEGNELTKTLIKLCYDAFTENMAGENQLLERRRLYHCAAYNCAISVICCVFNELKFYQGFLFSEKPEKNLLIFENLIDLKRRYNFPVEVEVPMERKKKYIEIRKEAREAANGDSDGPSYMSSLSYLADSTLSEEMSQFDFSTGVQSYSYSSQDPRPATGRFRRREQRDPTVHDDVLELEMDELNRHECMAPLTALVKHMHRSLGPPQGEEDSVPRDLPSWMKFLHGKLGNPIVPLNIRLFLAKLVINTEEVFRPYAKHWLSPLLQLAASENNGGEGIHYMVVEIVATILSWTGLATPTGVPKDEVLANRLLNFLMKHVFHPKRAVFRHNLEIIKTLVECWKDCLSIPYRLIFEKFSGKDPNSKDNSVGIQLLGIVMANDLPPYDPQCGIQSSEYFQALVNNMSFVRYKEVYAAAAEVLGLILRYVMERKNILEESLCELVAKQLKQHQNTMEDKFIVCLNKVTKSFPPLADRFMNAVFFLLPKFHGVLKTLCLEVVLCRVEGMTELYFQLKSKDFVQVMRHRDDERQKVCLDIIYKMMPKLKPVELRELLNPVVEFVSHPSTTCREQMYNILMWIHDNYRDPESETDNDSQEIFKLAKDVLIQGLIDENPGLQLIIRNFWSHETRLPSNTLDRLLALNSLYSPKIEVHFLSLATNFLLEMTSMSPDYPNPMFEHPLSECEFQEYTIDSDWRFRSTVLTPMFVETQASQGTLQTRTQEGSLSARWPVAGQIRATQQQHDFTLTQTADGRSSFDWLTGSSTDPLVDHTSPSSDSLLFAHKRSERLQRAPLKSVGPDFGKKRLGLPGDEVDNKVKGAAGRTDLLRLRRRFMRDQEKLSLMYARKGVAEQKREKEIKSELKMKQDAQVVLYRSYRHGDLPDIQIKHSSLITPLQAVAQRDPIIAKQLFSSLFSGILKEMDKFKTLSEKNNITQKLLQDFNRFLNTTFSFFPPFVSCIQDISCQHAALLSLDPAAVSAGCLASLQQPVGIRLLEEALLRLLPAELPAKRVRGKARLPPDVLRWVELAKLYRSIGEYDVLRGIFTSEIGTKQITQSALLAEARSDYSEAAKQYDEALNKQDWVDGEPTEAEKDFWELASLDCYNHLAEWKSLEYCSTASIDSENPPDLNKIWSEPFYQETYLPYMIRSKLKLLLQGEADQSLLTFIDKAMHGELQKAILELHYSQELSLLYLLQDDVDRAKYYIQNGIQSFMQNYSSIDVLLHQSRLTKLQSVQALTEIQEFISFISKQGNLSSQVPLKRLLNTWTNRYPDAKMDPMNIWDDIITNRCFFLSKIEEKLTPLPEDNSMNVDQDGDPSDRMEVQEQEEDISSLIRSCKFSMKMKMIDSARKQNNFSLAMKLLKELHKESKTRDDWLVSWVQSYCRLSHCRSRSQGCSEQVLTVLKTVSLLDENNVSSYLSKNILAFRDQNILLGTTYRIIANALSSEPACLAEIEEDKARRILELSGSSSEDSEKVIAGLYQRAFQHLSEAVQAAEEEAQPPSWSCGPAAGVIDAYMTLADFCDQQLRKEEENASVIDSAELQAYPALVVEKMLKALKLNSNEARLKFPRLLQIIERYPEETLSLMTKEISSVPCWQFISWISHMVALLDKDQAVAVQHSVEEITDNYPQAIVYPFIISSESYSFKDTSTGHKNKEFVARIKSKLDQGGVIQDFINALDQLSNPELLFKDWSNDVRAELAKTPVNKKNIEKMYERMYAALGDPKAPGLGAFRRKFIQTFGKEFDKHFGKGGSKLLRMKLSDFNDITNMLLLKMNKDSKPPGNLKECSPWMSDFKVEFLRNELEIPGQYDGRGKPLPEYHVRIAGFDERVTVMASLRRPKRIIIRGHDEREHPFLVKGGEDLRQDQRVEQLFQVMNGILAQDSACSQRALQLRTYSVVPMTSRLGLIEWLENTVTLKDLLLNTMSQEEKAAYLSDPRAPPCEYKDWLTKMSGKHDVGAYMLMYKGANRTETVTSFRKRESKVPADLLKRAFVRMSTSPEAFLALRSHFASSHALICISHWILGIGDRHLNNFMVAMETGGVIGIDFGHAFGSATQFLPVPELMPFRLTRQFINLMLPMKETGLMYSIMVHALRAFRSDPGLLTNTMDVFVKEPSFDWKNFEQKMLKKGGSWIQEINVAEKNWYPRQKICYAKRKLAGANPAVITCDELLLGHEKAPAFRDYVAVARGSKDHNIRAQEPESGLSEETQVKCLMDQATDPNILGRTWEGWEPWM
`COc1ccc(-c2ccc3c(N4CCOCC4)nc(N4C[C@@H](C)O[C@@H](C)C4)nc3n2)cc1CO` [Ku-0063794] returned an IC50 of more than 10000 nM.

System in a further experiment: not listed separately
The experiment is described as follows: Inhibition of mTOR in human HeLa cells using 4E-BP1 substrate by ELISA. In kind it is cell-based. Summed up:
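Full-length mTOR immunoprecipitated from HeLa cytoplasmic extract; recombinant 4E-BP1 protein as substrate; ATP at 50 µM; phosphorylated product detected by ELISA. Values are the mean of at least 3 determinations, with variability around the mean <50%.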
In the case of `CC1CCCN(c2nc(N3CCOCC3)c3cccnc3n2)C1` (stereo not drawn), the IC50 came out at 3000 nM.

Compound `COc1ccc(-c2ccc3c(N4CCOCC4)nc(N4C[C@@H](C)O[C@@H](C)C4)nc3n2)cc1` yielded an IC50 of 45 nM.

`C[C@@H]1CN(c2nc(N3CCOCC3)c3ccc(-c4cccc(O)c4)nc3n2)C[C@H](C)O1` displayed an IC50 of 53 nM.

With `C[C@@H]1CN(c2nc(N3CCOCC3)c3cccnc3n2)C[C@H](C)O1`, the IC50 was determined as 1300 nM.

`C[C@@H]1CN(c2nc(N3CCOCC3)c3ccc(-c4ccc(O)c(CO)c4)nc3n2)C[C@H](C)O1` returned an IC50 of 37 nM.

Consider `C[C@@H]1CN(c2nc(N3CCOCC3)c3ccc(-c4ccoc4)nc3n2)C[C@H](C)O1`, for which the IC50 came to 120 nM.

`C[C@H]1COCCN1c1nc(N2CCOCC2)c2cccnc2n1` gave an IC50 of 1800 nM.

Turning to `C[C@@H]1CN(c2nc(N3CCOCC3)c3ccc(-c4cccc(CO)c4)nc3n2)C[C@H](C)O1`, the 50% inhibitory concentration (IC50) worked out at 93 nM.

With `C[C@@H]1CN(c2nc(N3CCOCC3)c3ccc(Nc4ccccc4)nc3n2)C[C@H](C)O1`, the half-inhibitory concentration (IC50) came out at 120 nM.

`C[C@@H]1CN(c2nc(N3CCOCC3)c3ccc(-c4ccc(O)cc4)nc3n2)C[C@H](C)O1` yielded an IC50 of 39 nM.

Consider `CC1CCCCN1c1nc(N2CCOCC2)c2cccnc2n1` (racemic), for which the concentration for half-maximal inhibition (IC50) is 1000 nM.

`COc1cccc(-c2ccc3c(N4CCOCC4)nc(N4C[C@@H](C)O[C@@H](C)C4)nc3n2)c1`: the half-maximal inhibitory concentration (IC50) is 490 nM.

As to `C[C@@H]1CN(c2nc(N3CCOCC3)c3ccc(Nc4ccncc4)nc3n2)C[C@H](C)O1`, the IC50 turned out to be 87 nM.

With `C[C@@H]1CN(c2nc(N3CCOCC3)c3ccc(-c4ccncc4)nc3n2)C[C@H](C)O1`, the IC50 was determined as 220 nM.

`C[C@H]1CCCCN1c1nc(N2CCOCC2)c2cccnc2n1` displayed an IC50 of 690 nM.

Regarding `C[C@@H]1CN(c2nc(N3CCOCC3)c3ccc(-c4ccccc4)nc3n2)C[C@H](C)O1`, the IC50 amounted to 62 nM.

`C[C@H]1CCCCN1c1nc(N2CCCOCC2)c2cccnc2n1` displayed a half-maximal inhibitory concentration (IC50) of 4800 nM.

Regarding `C[C@@H]1CN(c2nc(N3CCOCC3)c3ccc(-c4ccsc4)nc3n2)C[C@H](C)O1`, the IC50 stood at 33 nM.

For `C[C@@H]1CCCCN1c1nc(N2CCOCC2)c2cccnc2n1`, the IC50 is 1200 nM.

`COc1ccc(-c2ccc3c(N4CCOCC4)nc(N4C[C@@H](C)O[C@@H](C)C4)nc3n2)cc1CO` [Ku-0063794] showed an IC50 of 16 nM.
